Assay [1] concerns the target T1, Estrogen receptor beta (Homo sapiens, UniProt Q92731). Kind of assay: Agonist activity at ERbeta (unknown origin) expressed in human HepG2 cells assessed as transcriptional activation after 24 hrs by ERE-luciferase reporter gene assay relative to 17beta-estradiol. Format: cell-based. Summed up: (§1)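 HepG2 cells were cotransfected with a 3×ERE-luciferase reporter (10 μg) plus an ERα or ERβ expression vector (1.6 μg) per 10 cm dish. The next day they were replated at 20 000 cells/well in phenol red-free medium with 10% charcoal-dextran-stripped FBS and held overnight. Cells were then dosed over a 12-point range of 10 μM to 100 pM. Luciferase was read after 24 h, with DMSO set as 0% and the top of the E2 curve as 100%.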

Assay [2] concerns the target T1, Estrogen receptor beta. Kind of assay: Displacement of [3H]-estradiol from human full-length ERbeta after 18 to 24 hrs by competitive radiometric binding assay relative to estradiol.
In assay [3] the target is T2, Estrogen receptor (Homo sapiens) (UniProt P03372).
T2 sequence (whole entry): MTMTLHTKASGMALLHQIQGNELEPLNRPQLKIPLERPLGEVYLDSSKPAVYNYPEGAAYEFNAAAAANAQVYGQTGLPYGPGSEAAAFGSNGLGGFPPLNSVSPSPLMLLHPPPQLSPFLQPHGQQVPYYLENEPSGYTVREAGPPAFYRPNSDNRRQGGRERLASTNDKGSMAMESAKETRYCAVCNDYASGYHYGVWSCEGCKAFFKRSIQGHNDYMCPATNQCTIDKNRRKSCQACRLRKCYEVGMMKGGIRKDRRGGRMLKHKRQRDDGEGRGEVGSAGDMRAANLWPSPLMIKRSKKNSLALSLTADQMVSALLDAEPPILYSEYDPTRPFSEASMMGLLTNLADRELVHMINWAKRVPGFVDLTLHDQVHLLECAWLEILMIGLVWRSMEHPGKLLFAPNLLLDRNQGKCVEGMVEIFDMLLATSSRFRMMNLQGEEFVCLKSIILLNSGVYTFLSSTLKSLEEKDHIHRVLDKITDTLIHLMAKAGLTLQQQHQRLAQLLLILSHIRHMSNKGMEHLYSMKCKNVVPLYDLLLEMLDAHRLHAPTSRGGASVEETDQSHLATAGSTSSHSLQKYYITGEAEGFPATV
Kind of assay: Agonist activity at ERalpha (unknown origin) expressed in human HepG2 cells assessed as transcriptional activation after 24 hrs by ERE-luciferase reporter gene assay relative to 17beta-estradiol. Format: cell-based. Summed up: as §1

The next assay concerns HepG2. Kind of assay: Agonist activity at ERalpha (unknown origin) harboring N-terminal AF1 domain deleted mutant expressed in human HepG2 cells assessed as transcriptional activation after 24 hrs by ERE-luciferase reporter gene assay. Format: cell-based.
The target in a further assay is T3, Estrogen receptor (Homo sapiens, UniProt P03372).
T3 sequence (P03372 whole entry): T2 sequence (whole entry)
Kind of assay: Agonist activity at ERalpha (unknown origin) expressed in human HepG2 cells assessed as transcriptional activation after 24 hrs by ERE-luciferase reporter gene assay. Type of assay: cell-based. Summed up:
(§2)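 HepG2 cells were grown in DMEM with 10% FBS and transfected with a 3×ERE-luciferase reporter plus an ERα or ERβ expression vector. The next day cells were moved to phenol red-free medium with 10% charcoal-dextran-stripped FBS, plated at 20 000 cells/well and left overnight. Ligand was then added as a 12-point dose curve from 10 μM to 100 pM. Luciferase was read after 24 h, normalized to DMSO as 0% and the top of the E2 curve as 100%.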

Another assay is filed under the species Homo sapiens. Kind of assay: Selectivity ratio of RBA for human full length ERbeta to RBA for human full-length ERalpha.
Assay [4] concerns the target T1, Estrogen receptor beta. Kind of assay: Agonist activity at ERbeta (unknown origin) expressed in human HepG2 cells assessed as transcriptional activation after 24 hrs by ERE-luciferase reporter gene assay. Format: cell-based. The method in brief:
as §2

In assay [5] the target is T2, Estrogen receptor (Homo sapiens). Kind of assay: Displacement of [3H]-estradiol from human full-length ERalpha after 18 to 24 hrs by competitive radiometric binding assay relative to estradiol.
In assay [6] the target is T1, Estrogen receptor beta. Kind of assay: Antagonist activity at ERbeta (unknown origin) expressed in human HepG2 cells assessed as inhibition of 17beta-estradiol-induced transcriptional activation after 24 hrs by ERE-luciferase reporter gene assay. Type of assay: cell-based. Summed up: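 ERβ-transfected, steroid-deprived HepG2 cells carrying a 3×ERE-luciferase reporter were co-treated with 10 nM estradiol and test ligand over a range of 10 μM to 100 pM. Luciferase was read after 24 h, with each plate normalized to DMSO (0%) and the maximal E2 response (100%). IC50 and % efficacy were derived from the dose curves.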

Assay [7] deals with T2, Estrogen receptor (Homo sapiens). Kind of assay: Antagonist activity at ERalpha (unknown origin) expressed in human HepG2 cells assessed as inhibition of transcriptional activation after 24 hrs by ERE-luciferase reporter gene assay relative to 17beta-estradiol. Format: cell-based. The method in brief:
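Antagonist mode used HepG2 cells cotransfected with a 3×ERE-luciferase reporter plus an ERα expression vector and steroid-deprived in phenol red-free medium with 10% charcoal-dextran-stripped FBS. Cells received 10 nM estradiol together with increasing compound concentrations across a 10 μM to 100 pM dose curve. Luciferase was measured after 24 h and normalized to DMSO (0%) and the top of the E2 curve (100%).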

pEC50, pIC50: −log10 of the molar value. The source made the active and inactive calls. No cut-off for these calls is given here.

T1 sequence (Q92731 whole entry): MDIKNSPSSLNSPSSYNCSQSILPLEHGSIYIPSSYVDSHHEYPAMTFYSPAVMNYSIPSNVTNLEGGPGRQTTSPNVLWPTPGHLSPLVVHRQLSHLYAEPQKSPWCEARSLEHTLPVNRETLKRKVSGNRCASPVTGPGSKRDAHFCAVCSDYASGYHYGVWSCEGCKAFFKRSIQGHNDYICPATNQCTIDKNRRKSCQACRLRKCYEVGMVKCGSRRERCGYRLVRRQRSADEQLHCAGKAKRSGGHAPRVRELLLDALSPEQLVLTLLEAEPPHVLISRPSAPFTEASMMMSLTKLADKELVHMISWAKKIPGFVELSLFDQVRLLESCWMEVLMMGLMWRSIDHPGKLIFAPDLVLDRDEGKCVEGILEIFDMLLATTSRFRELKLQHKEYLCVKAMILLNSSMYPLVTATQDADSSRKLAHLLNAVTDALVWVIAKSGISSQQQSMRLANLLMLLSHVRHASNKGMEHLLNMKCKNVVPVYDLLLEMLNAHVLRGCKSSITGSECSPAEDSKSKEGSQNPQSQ

As for `Oc1ccc(N=C(c2ccc(O)cc2)c2ccc(O)cc2)cc1`, the Efficacy on Estrogen receptor beta [1] stood at 16%; in assay [3] it was 95%; in assay [7], 111%. For the same molecule, the results for the RBA (on Estrogen receptor beta [2]; in [5]) were 0.99% and 1.86%, respectively. For the same molecule, the outcome with HepG2 was inactive. Also, the negative logarithm of the EC50 (pEC50) was 7.85 at Estrogen receptor and 6.48 on Estrogen receptor beta [4]. Besides, the Selectivity ratio in the assay filed under Homo sapiens is 0.5. Moreover, the pIC50 at Estrogen receptor beta [6] is 6.52.

For `Oc1ccc(/C(=N\c2ccc(Br)cc2)c2ccc(O)cc2O)cc1`, the Efficacy at Estrogen receptor beta [1] was found to be 24%; in assay [3] it was 113%; in assay [7], 111%. In addition, the RBA on Estrogen receptor beta [2] was found to be 70.3%; in assay [5], 64.6%. In the assay with HepG2, the outcome was inactive. Besides, the pEC50 on Estrogen receptor is 8.05; on Estrogen receptor beta [4], 4.90. Further, in the assay listed under Homo sapiens, the Selectivity ratio was determined as 1.1. In addition, the pIC50 at Estrogen receptor beta [6] is 7.00.

`Cc1ccccc1/N=C(\c1ccc(O)cc1)c1ccc(O)cc1O`: the Efficacy was 31% at Estrogen receptor beta [1], 111% in assay [3] and 100% in assay [7]. For the same molecule, the RBA on Estrogen receptor beta [2] was 45.1%; in [5] it was 53.3%. For the same molecule, the result with HepG2 was inactive. Besides, in the assay filed under Homo sapiens, the Selectivity ratio worked out at 0.9. Moreover, the pEC50 at Estrogen receptor beta [4] was 8.70. Further, on Estrogen receptor beta [6], the pIC50 was 7.80.

In the case of `Oc1ccc(/C(=N\c2ccccc2)c2ccc(O)cc2O)cc1`, the Efficacy is 25% at Estrogen receptor beta [1], 102% in assay [3] and 134% in [7]. The RBA at Estrogen receptor beta [2] amounted to 18.5%; in assay [5] it was 14.6%. In addition, the figures for the negative-log EC50 (pEC50) at Estrogen receptor and at Estrogen receptor beta [4] were 8.15 and 6.20, respectively. For the same molecule, the Selectivity ratio in the assay listed under Homo sapiens is 1.3. In addition, the pIC50 on Estrogen receptor beta [6] is 8.22.

Turning to `COc1ccc(/N=C(\c2ccc(O)cc2)c2ccc(O)cc2O)cc1`, the Efficacy was 38% on Estrogen receptor beta [1], 102% in assay [3] and 102% in assay [7]. Also, the RBA on Estrogen receptor beta [2] came to 5.33%; in [5] it was 10.5%. Also, the pEC50 was 7.77 on Estrogen receptor and 6.56 on Estrogen receptor beta [4]. Moreover, the Selectivity ratio in the assay listed under Homo sapiens amounted to 0.5.

For `Oc1ccc(/C(=N\c2ccc(Cl)cc2)c2ccc(O)cc2O)cc1`, the Efficacy on Estrogen receptor beta [1] came out at 19%; in [3] it was 114%; in [7], 123%. The RBA at Estrogen receptor beta [2] was found to be 38.1%; in [5], 15.5%. For the same molecule, the result in the assay with HepG2 was inactive. In addition, the values for the pEC50 at Estrogen receptor and on Estrogen receptor beta [4] were 8.40 and 6.41, respectively. Also, the Selectivity ratio in the assay listed under Homo sapiens came out at 2.5. Further, the pIC50 at Estrogen receptor beta [6] is 6.74.

For the molecule `Cc1ccc(/N=C(\c2ccc(O)cc2)c2ccc(O)cc2O)cc1`, the Efficacy at Estrogen receptor beta [1] is 20%; in assay [3], 103%; in assay [7], 122%. Besides, the RBA at Estrogen receptor beta [2] was found to be 17.1%; in assay [5], 9.12%. Further, in the assay with HepG2, the result was inactive. Besides, the pEC50 on Estrogen receptor was 7.80; on Estrogen receptor beta [4], 4.96. For the same molecule, in the assay listed under Homo sapiens, the Selectivity ratio is 1.9. In addition, the pIC50 on Estrogen receptor beta [6] is 6.62.

Turning to `Oc1ccc(C(=Nc2cccc(Cl)c2)c2ccc(O)cc2)cc1`, the Efficacy was found to be 10% at Estrogen receptor beta [1], 102% in [3] and 109% in assay [7]. Also, the figures for the RBA (at Estrogen receptor beta [2]; in [5]) were 114% and 41.8%, respectively. The outcome in the assay on HepG2 was inactive. The pEC50 on Estrogen receptor was 8.00. For the same molecule, the Selectivity ratio in the assay filed under Homo sapiens came out at 2.5. Moreover, the pIC50 on Estrogen receptor beta [6] is 7.80.

The values are drawn from ChEMBL document CHEMBL3232883, “Triaryl-substituted Schiff bases are high-affinity subtype-selective ligands for the estrogen receptor” (J Med Chem, 2014).
